ChEMBL document CHEMBL1833793 (Bioorg Med Chem Lett, 2011)
pIC50, pKi: −log10 of the molar value.

Tests used:
[1] = biological target: T1, Neuropeptide Y receptor type 1 (Homo sapiens, UniProt P25929); test: Antagonist activity at human NPY1 receptor assessed as calcium mobilization by FLIPR assay; format: functional
T1 sequence (P25929 whole entry): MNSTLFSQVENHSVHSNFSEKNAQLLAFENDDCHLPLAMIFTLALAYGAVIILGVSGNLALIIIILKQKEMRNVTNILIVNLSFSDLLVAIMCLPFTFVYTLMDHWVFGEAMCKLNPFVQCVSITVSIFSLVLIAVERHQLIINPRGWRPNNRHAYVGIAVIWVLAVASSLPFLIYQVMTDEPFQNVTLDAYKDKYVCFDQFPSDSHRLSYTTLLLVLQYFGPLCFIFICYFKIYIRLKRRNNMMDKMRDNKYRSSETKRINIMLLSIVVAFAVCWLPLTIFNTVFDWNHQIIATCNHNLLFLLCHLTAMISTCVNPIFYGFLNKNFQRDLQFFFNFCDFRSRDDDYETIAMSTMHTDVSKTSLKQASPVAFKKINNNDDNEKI

[2] = biological target: Neuropeptide Y receptor type 4 (Homo sapiens, UniProt P50391); test: Antagonist activity at human NPY4 receptor assessed as calcium mobilization by FLIPR assay; format: functional
Liver microsomes = test: Intrinsic clearance in human liver microsome; format: ADME
[3] = biological target: T2, 5-hydroxytryptamine receptor 1A (Homo sapiens, UniProt P08908); test: Binding affinity to human 5HT1A receptor
T2 sequence (P08908 whole entry): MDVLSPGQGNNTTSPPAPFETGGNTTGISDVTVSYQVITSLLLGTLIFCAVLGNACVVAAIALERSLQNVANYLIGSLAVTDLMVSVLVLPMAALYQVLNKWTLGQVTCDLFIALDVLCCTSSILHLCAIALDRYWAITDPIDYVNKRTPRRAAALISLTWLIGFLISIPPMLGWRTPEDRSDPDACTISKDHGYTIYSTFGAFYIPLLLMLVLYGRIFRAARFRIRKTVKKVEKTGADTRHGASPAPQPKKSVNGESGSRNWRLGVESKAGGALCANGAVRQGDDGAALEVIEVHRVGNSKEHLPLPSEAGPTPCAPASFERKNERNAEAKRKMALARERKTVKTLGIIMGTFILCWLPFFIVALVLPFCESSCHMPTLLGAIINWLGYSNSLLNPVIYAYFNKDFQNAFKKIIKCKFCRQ

Cytochrome P450 2C9 = Cytochrome P450 2C9 (Homo sapiens, UniProt P11712); test: Inhibition of CYP2C9; format: ADME
Cytochrome P450 2D6 = Cytochrome P450 2D6 (Homo sapiens, UniProt P10635); test: Inhibition of CYP2D6; format: ADME
[4] = Apparent permeability from basolateral to apical side of the human Caco2 cells; format: ADME, cell-based; settings: Caco-2
[5] = Volume of distribution at steady state in Sprague-Dawley rat at 1 mg/kg, iv and 2 mg/kg, po by HPLC analysis; format: ADME, organism-based; settings: in vivo, read-out: Vdss
Summary of the method: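 Male Sprague-Dawley rats (200–250 g, n = 2) with jugular and carotid cannulae, dosed 1 mg/kg iv and 2 mg/kg po in crossover after 24 h washout. Vehicle was 20% beta cyclodextrin, pH adjusted with methanesulfonic acid to give a solution. Automated serial blood sampling took 12 time points over 24 h. Plasma was quantified by HPLC-MS/MS, with noncompartmental analysis.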

[6] = Half life in Sprague-Dawley rat at 1 mg/kg, iv and 2 mg/kg, po by HPLC analysis; format: ADME, organism-based; settings: in vivo
Summary of the method: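 Cannulated (jugular and carotid) male Sprague-Dawley rats, 200–250 g, n = 2; 1 mg/kg iv and 2 mg/kg po crossover after 24 h washout; dosed in 20% β-cyclodextrin pH-adjusted with methanesulfonic acid; 12 serial blood samples over 24 h; plasma by LC-MS/MS; noncompartmental analysis.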

Rattus norvegicus = test: Inhibition of cPP-induced food intake in po dosed rat administered 1 to 24 hrs before cPP challenge measured for 1 hr; format: functional, organism-based
Summary of the method: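 Rats with lateral-ventricle cannulae dosed po with 20% cyclodextrin vehicle or drug (3, 10, 30 mg/kg) 1, 2, 4, 6 or 24 h before i.c.v. cPP (0.6 nmol); food intake monitored 1 h; randomized weekly crossover, n = 2/condition, 16–20 per group; percent of vehicle + cPP intake, one-way ANOVA with Newman–Keuls.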

[7] = Plasma concentration in cPP-induced feeding rat model at 3 mg/kg, po after 4 hrs; format: ADME, organism-based; design: dose 3 mg/kg, route oral
Summary of the method: (§1)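 Satellite rats (n = 2/dose per week), cannulated in the lateral cerebral ventricle for the feeding study, dosed orally at 3, 10 or 30 mg/kg as a suspension in 20% HP-β-cyclodextrin. Plasma was sampled 1, 2, 4, 6 or 24 h after dosing, alongside i.c.v. cPP (0.6 nmol) feeding tests. Values are given as mean with SD.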

[8] = Drug uptake in brain of cPP-induced feeding rat model at 3 mg/kg, po after 6 hrs; format: ADME, organism-based; design: dose 3 mg/kg, route oral; settings: read-out: Drug uptake
Summary of the method: (§2)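 Satellite rats (n = 2/dose) sampled each week alongside the cPP feeding test; Lu-series dosed po at 3, 10 or 30 mg/kg as suspension in 20% HP-β-cyclodextrin; plasma (ng/mL) and brain tissue (ng/g) levels taken at 1, 2, 4, 6 and 24 h post-dose; mean ± SD reported.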

[9] = Drug uptake in brain of cPP-induced feeding rat model at 10 mg/kg, po after 6 hrs; format: ADME, organism-based; design: dose 10 mg/kg, route oral; settings: read-out: Drug uptake; summary of the method: as §2
[10] = Plasma concentration in cPP-induced feeding rat model at 30 mg/kg, po after 1 hr; format: ADME, organism-based; design: dose 30 mg/kg, route oral; summary of the method: as §1
[11] = Plasma concentration in cPP-induced feeding rat model at 30 mg/kg, po after 4 hrs; format: ADME, organism-based; design: dose 30 mg/kg, route oral; summary of the method: as §1
[12] = Plasma concentration in cPP-induced feeding rat model at 30 mg/kg, po after 6 hrs; format: ADME, organism-based; design: dose 30 mg/kg, route oral; summary of the method: as §1
[13] = Drug uptake in brain of cPP-induced feeding rat model at 30 mg/kg, po after 1 hr; format: ADME, organism-based; design: dose 30 mg/kg, route oral; settings: read-out: Drug uptake; summary of the method: as §2
[14] = Oral bioavailability in mouse at 2 mg/kg by HPLC analysis; format: ADME, organism-based; settings: in vivo
[15] = Plasma clearance in mouse at 1 mg/kg, iv and 2 mg/kg, po by HPLC analysis; format: ADME, organism-based
[16] = Tmax in mouse at 1 mg/kg, iv and 2 mg/kg, po by HPLC analysis; format: ADME, organism-based; settings: in vivo

Sequence of Cytochrome P450 2D6 (P10635 whole entry): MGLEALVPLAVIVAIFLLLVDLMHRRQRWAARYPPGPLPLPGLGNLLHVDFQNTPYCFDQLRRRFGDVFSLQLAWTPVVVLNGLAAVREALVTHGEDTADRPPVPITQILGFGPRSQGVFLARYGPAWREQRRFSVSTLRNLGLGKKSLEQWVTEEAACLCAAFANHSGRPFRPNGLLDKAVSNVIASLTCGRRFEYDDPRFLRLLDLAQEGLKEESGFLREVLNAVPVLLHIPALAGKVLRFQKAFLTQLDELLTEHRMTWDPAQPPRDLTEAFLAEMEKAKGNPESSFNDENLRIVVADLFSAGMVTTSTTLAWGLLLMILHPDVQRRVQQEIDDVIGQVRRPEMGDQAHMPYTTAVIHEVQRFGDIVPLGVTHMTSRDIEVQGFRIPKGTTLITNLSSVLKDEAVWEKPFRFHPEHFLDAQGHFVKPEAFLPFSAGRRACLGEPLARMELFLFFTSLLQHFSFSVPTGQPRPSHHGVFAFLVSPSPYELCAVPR
Sequence of Neuropeptide Y receptor type 4 (P50391 whole entry): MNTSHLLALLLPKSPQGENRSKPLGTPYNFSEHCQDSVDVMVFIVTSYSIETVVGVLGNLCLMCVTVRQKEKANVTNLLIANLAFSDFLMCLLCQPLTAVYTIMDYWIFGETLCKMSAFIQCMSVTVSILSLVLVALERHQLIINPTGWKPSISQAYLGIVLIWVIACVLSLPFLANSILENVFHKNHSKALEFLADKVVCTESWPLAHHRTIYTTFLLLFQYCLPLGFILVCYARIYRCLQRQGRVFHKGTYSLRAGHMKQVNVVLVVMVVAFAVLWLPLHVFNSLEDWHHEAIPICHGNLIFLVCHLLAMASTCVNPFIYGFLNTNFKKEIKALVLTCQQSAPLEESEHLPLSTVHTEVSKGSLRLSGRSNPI
Sequence of Cytochrome P450 2C9 (P11712 whole entry): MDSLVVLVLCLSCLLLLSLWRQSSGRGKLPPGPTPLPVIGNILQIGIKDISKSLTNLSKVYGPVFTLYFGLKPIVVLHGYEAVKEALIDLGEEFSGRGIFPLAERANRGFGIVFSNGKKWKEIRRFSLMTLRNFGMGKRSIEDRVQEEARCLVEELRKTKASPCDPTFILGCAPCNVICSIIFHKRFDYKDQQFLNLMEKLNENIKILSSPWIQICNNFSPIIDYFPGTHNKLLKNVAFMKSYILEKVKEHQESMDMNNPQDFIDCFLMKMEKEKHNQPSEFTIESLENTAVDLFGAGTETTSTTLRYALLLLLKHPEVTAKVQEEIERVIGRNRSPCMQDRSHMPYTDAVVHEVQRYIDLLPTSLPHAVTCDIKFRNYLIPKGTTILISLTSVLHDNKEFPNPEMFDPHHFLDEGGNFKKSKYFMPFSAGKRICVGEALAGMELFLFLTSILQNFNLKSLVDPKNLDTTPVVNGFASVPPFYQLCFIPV

- pIC50 [1]: < 6.00
- pIC50 [2]: < 6.00
- CL (Liver microsomes): 2.5 L/min
- pKi [3]: 6.32
- pIC50 (Cytochrome P450 2C9): < 5.00
- pIC50 (Cytochrome P450 2D6): < 5.00
- Papp B→A [4]: 40.4 ×10⁻⁶ cm/s
- Vd [5]: 3.3 L/kg
- half-life [6]: 378 min
- concentration at 4 h [7]: 52 ng/mL
- concentration at 6 h [8]: 30 ng/g
- concentration at 6 h [9]: 124 ng/g
- concentration at 1 h [10]: 267 ng/mL
- concentration at 4 h [11]: 519 ng/mL
- concentration at 6 h [12]: 181 ng/mL
- concentration at 1 h [13]: 288 ng/g
- bioavailability [14]: 42%
- clearance [15]: 5 mL/min/kg
- Tmax [16]: 1.3 h
Compound: CS(=O)(=O)NC[C@H]1CC[C@H](Nc2nc3c(s2)CCSc2ccccc2-3)CC1
- inhibition (Rattus norvegicus): Dose-dependent effect
